Reference: ChEMBL document CHEMBL4118229, “lH-Pyrazolo[3,4-b]quinolin-3-amine derivatives inhibit growth of colon cancer cells via apoptosis and sub G1 cell cycle arrest” (Bioorg Med Chem Lett, 2018)
The source made the active and inactive calls. The calls are words filed in the database; no cut-off is given here.

Tests used:
[1] = test system: MDA-MB-231; test: Antiproliferative activity against human MDA-MB-231 cells by MTT assay; assay type: functional, cell-based
[2] = test system: DU-145; test: Antiproliferative activity against human DU145 cells by MTT assay; assay type: functional, cell-based
[3] = test system: LN-229; test: Antiproliferative activity against human LN229 cells by MTT assay; assay type: functional, cell-based
[4] = test system: HEK293; test: Antiproliferative activity against human HEK293 cells by MTT assay; assay type: cell-based
[5] = test system: HCT-15; test: Antiproliferative activity against human HCT15 cells by MTT assay; assay type: functional, cell-based
[6] = test system: HT-29; test: Antiproliferative activity against human HT-29 cells by MTT assay; assay type: functional, cell-based
[7] = test system: LoVo; test: Antiproliferative activity against human LoVo cells by MTT assay; assay type: functional, cell-based
[8] = test system: PC-3; test: Antiproliferative activity against human PC3 cells by MTT assay; assay type: functional, cell-based
[9] = test system: HCT-116; test: Antiproliferative activity against human HCT116 cells by MTT assay; assay type: functional, cell-based
[10] = test system: A2780; test: Antiproliferative activity against human A2780 cells by MTT assay; assay type: functional, cell-based
[11] = test system: MCF7; test: Antiproliferative activity against human MCF7 cells by MTT assay; assay type: functional, cell-based
[12] = test system: HCT-116; test: Induction of apoptosis in human HCT116 cells assessed as viable cells at 5 uM after 24 hrs by Alexa Fluor 488 Annexin V/MitoTracker red staining-based flow cytometric analysis (reference value: 92.5%); assay type: functional; details: HCT-116, 24 h, read-out: Activity
[13] = test system: HCT-116; test: Induction of apoptosis in human HCT116 cells assessed as apoptotic cells at 30 uM after 24 hrs by Alexa Fluor 488 Annexin V/MitoTracker red staining-based flow cytometric analysis (reference value: 7.48%); assay type: functional
[14] = test system: HCT-116; test: Cell cycle arrest in human HCT116 cells assessed as G1 phase accumulation at 10 uM after 24 hrs by propidium iodide staining-based flow cytometric analysis (reference value: 78.7%); assay type: functional
[15] = test system: HCT-116; test: Induction of apoptosis in human HCT116 cells assessed as viable cells at 10 uM after 24 hrs by Alexa Fluor 488 Annexin V/MitoTracker red staining-based flow cytometric analysis (reference value: 92.5%); assay type: functional; details: HCT-116, 24 h, read-out: Activity
[16] = test system: HCT-116; test: Inhibition of colony formation in human HCT116 cells assessed as decrease in reduction in mean colony formation rate at 5 to 20 uM; assay type: functional, cell-based
Outline: (§1)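 HCT116 colony formation assay with 5, 10 or 20 μM, or vehicle. Colony number, density and size recorded. Three independent repeats.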

[17] = test system: HCT-116; test: Induction of apoptosis in human HCT116 cells assessed as apoptotic cells at 10 uM after 24 hrs by Alexa Fluor 488 Annexin V/MitoTracker red staining-based flow cytometric analysis (reference value: 7.48%); assay type: functional
[18] = test system: HCT-116; test: Cell cycle arrest in human HCT116 cells assessed as S phase accumulation at 10 uM after 24 hrs by propidium iodide staining-based flow cytometric analysis (reference value: 9.18%); assay type: functional
[19] = test system: HCT-116; test: Cell cycle arrest in human HCT116 cells assessed as G1 phase accumulation at 5 uM after 24 hrs by propidium iodide staining-based flow cytometric analysis (reference value: 78.7%); assay type: functional
[20] = test system: HCT-116; test: Cell cycle arrest in human HCT116 cells assessed as G2 phase accumulation at 10 uM after 24 hrs by propidium iodide staining-based flow cytometric analysis (reference value: 7.56%); assay type: functional
[21] = test system: HCT-116; test: Cell cycle arrest in human HCT116 cells assessed as subG1 phase accumulation at 20 uM after 24 hrs by propidium iodide staining-based flow cytometric analysis (reference value: 3.81%); assay type: functional
[22] = test system: HCT-116; test: Cell cycle arrest in human HCT116 cells assessed as G1 phase accumulation at 20 uM after 24 hrs by propidium iodide staining-based flow cytometric analysis (reference value: 78.7%); assay type: functional
[23] = test system: HCT-116; test: Induction of apoptosis in human HCT116 cells after 24 hrs by Alexa Fluor 488 Annexin V/MitoTracker red staining-based flow cytometric analysis; assay type: functional, cell-based
[24] = test system: HCT-116; test: Cell cycle arrest in human HCT116 cells assessed as G2 phase accumulation at 20 uM after 24 hrs by propidium iodide staining-based flow cytometric analysis (reference value: 7.56%); assay type: functional
[25] = test system: HCT-116; test: Cell cycle arrest in human HCT116 cells assessed as subG1 phase accumulation at 10 uM after 24 hrs by propidium iodide staining-based flow cytometric analysis (reference value: 3.81%); assay type: functional
[26] = test system: HCT-116; test: Cell cycle arrest in human HCT116 cells assessed as subG1 phase accumulation at 5 uM after 24 hrs by propidium iodide staining-based flow cytometric analysis (reference value: 3.81%); assay type: functional
[27] = test system: HCT-116; test: Cytotoxicity against human HCT116 cells assessed as reduction in cell confluence at 10 to 30 uM after 20 hrs; assay type: functional, cell-based
[28] = test system: HCT-116; test: Induction of apoptosis in human HCT116 cells assessed as apoptotic cells at 20 uM after 24 hrs by Alexa Fluor 488 Annexin V/MitoTracker red staining-based flow cytometric analysis (reference value: 7.48%); assay type: functional
[29] = test system: HCT-116; test: Induction of apoptosis in human HCT116 cells assessed as apoptotic cells at 5 uM after 24 hrs by Alexa Fluor 488 Annexin V/MitoTracker red staining-based flow cytometric analysis (reference value: 7.48%); assay type: functional
[30] = test system: HCT-116; test: Inhibition of colony formation in human HCT116 cells assessed as decrease in colony size at 5 to 20 uM; assay type: functional, cell-based; outline: as §1
[31] = test system: HCT-116; test: Cell cycle arrest in human HCT116 cells assessed as sub G1 phase accumulation after 24 hrs by propidium iodide staining-based flow cytometric analysis; assay type: functional
[32] = test system: HCT-116; test: Cell cycle arrest in human HCT116 cells assessed as S phase accumulation at 20 uM after 24 hrs by propidium iodide staining-based flow cytometric analysis (reference value: 9.18%); assay type: functional
[33] = test system: LoVo; test: Cytotoxicity against human LoVo cells at 1 to 30 uM incubated for 72 hrs by inverted microscopy
[34] = test system: HCT-116; test: Induction of apoptosis in human HCT116 cells assessed as nuclear fragmentation at 5 to 10 uM after 24 hrs by DAPI staining-based fluorescent microscopic analysis; assay type: functional, cell-based
Outline: (§2)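 HCT116 cells given 5 or 10 μM, or vehicle, for 24 or 48 h. Cells fixed and stained with DAPI. Condensed and fragmented nuclei assessed by fluorescence microscopy at 40X.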

[35] = test system: HCT-116; test: Induction of apoptosis in human HCT116 cells assessed as nuclear condensation at 5 to 10 uM after 24 hrs by DAPI staining-based fluorescent microscopic analysis; assay type: functional, cell-based; outline: as §2
[36] = test system: HCT-116; test: Induction of apoptosis in human HCT116 cells assessed as chromatin condensation at 5 to 10 uM after 48 hrs by DAPI staining-based fluorescent microscopic analysis; assay type: functional, cell-based; outline: as §2
[37] = test system: HCT-15; test: Cytotoxicity against human HCT15 cells at 1 to 30 uM incubated for 72 hrs by inverted microscopy
[38] = test system: HCT-116; test: Induction of apoptosis in human HCT116 cells assessed as viable cells at 30 uM after 24 hrs by Alexa Fluor 488 Annexin V/MitoTracker red staining-based flow cytometric analysis (reference value: 92.5%); assay type: functional; details: HCT-116, 24 h, read-out: Activity
[39] = test system: HCT-116; test: Cytotoxicity against human HCT116 cells assessed as cell confluence at 10 to 30 uM up to 72 hrs (reference value: 60%); assay type: functional
[40] = test system: HEK293; test: Cytotoxicity against human HEK293 cells at 1 to 30 uM incubated for 72 hrs by inverted microscopy; details: hek293, 72 h
[41] = test system: HCT-116; test: Cell cycle arrest in human HCT116 cells assessed as G2 phase accumulation at 5 uM after 24 hrs by propidium iodide staining-based flow cytometric analysis (reference value: 7.56%); assay type: functional
[42] = test system: HCT-116; test: Cell cycle arrest in human HCT116 cells assessed as S phase accumulation at 5 uM after 24 hrs by propidium iodide staining-based flow cytometric analysis (reference value: 9.18%); assay type: functional
[43] = test system: HCT-116; test: Cytotoxicity against human HCT116 cells at 1 to 30 uM incubated for 72 hrs by inverted microscopy
[44] = test system: HCT-116; test: Induction of apoptosis in human HCT116 cells assessed as viable cells at 20 uM after 24 hrs by Alexa Fluor 488 Annexin V/MitoTracker red staining-based flow cytometric analysis (reference value: 92.5%); assay type: functional; details: HCT-116, 24 h, read-out: Activity

## COc1ccc2nc3[nH]nc(N)c3cc2c1
[1]
  IC50: 62.3 µM
[2]
  IC50: 76.5 µM
[3]
  IC50: 93.7 µM
[4]
  IC50: > 100 µM
[5]
  IC50: 69.3 µM
[6]
  IC50: 85.2 µM
[7]
  IC50: 55.6 µM
[8]
  IC50: > 100 µM
[9]
  IC50: 57 µM
[10]
  IC50: 35.8 µM
[11]
  IC50: 49.5 µM

## Cc1cc2cc3c(N)[nH]nc3nc2cc1C
[1]
  IC50: > 100 µM
[2]
  IC50: > 100 µM
[3]
  IC50: 38.9 µM
[4]
  IC50: > 100 µM
[5]
  IC50: > 100 µM
[6]
  IC50: > 100 µM
[7]
  IC50: > 100 µM
[8]
  IC50: > 100 µM
[9]
  IC50: > 100 µM
[10]
  IC50: > 100 µM
[11]
  IC50: 78.8 µM

## COc1ccc2cc3c(N)n[nH]c3nc2c1
[12]
  viability at 5 µM: 77%
[1]
  IC50: 50.6 µM
[2]
  IC50: 53.4 µM
[13]
  Activity: 53.3%
[3]
  IC50: 7.8 µM
[4]
  IC50: 45.8 µM
[14]
  Activity: 45.9%
[15]
  viability at 10 µM: 68.1%
[16]
  inhibition: Active
[17]
  Activity: 31.8%
[5]
  IC50: 9.6 µM
[18]
  Activity: 15.1%
[19]
  Activity: 59.3%
[20]
  Activity: 5.3%
[21]
  Activity: 55.9%
[6]
  IC50: 3.9 µM
[22]
  Activity: 33.5%
[23]
  Activity: Dose-dependent effect
[7]
  IC50: 10.2 µM
[8]
  IC50: 87.1 µM
[24]
  Activity: 0.6%
[25]
  Activity: 32%
[26]
  Activity: 22.4%
[27]
  Activity: Active
[28]
  Activity: 34%
[29]
  Activity: 22.9%
[9]
  IC50: 2.3 µM
[30]
  inhibition: Active
[31]
  Activity: Dose-dependent effect
[32]
  Activity: 7.99%
[33]
  Activity: Active
[34]
  Activity: Active
[35]
  Activity: Active
[36]
  Activity: Active
[37]
  Activity: Active
[10]
  IC50: 56.6 µM
[38]
  viability at 30 µM: 46.7%
[39]
  Activity: <=20%
[40]
  Activity: Non-Toxic
[41]
  Activity: 1.37%
[42]
  Activity: 14.5%
[43]
  Activity: Active
[44]
  viability at 20 µM: 66%
[11]
  IC50: 59.2 µM

## Nc1n[nH]c2nc3c(ccc4ccccc43)cc12
[1]
  IC50: > 100 µM
[2]
  IC50: > 100 µM
[3]
  IC50: 54.3 µM
[4]
  IC50: > 100 µM
[5]
  IC50: 68.6 µM
[6]
  IC50: 98.7 µM
[7]
  IC50: 80.6 µM
[8]
  IC50: 59.7 µM
[9]
  IC50: 76.1 µM
[10]
  IC50: 13.5 µM
[11]
  IC50: 73.6 µM

## COc1cc2cc3c(N)n[nH]c3nc2cc1OC
[1]
  IC50: 77.9 µM
[2]
  IC50: 73.4 µM
[3]
  IC50: 26 µM
[4]
  IC50: 81.1 µM
[5]
  IC50: 12.8 µM
[6]
  IC50: 19.4 µM
[7]
  IC50: 33.4 µM
[8]
  IC50: 65.2 µM
[9]
  IC50: 40.8 µM
[10]
  IC50: 19.6 µM
[11]
  IC50: 72.1 µM

## Nc1[nH]nc2nc3ccccc3cc12
[1]
  IC50: > 100 µM
[2]
  IC50: > 100 µM
[3]
  IC50: 7.8 µM
[4]
  IC50: > 100 µM
[5]
  IC50: 58.6 µM
[6]
  IC50: 95.7 µM
[7]
  IC50: 88.6 µM
[8]
  IC50: > 100 µM
[9]
  IC50: 67.7 µM
[10]
  IC50: 83.9 µM
[11]
  IC50: 81.5 µM

## Nc1n[nH]c2nc3cc(Cl)ccc3cc12
[1]
  IC50: 89.9 µM
[2]
  IC50: > 100 µM
[3]
  IC50: 58.6 µM
[4]
  IC50: 36.6 µM
[5]
  IC50: 44.8 µM
[6]
  IC50: 42.3 µM
[7]
  IC50: 77.5 µM
[8]
  IC50: > 100 µM
[9]
  IC50: 56.6 µM
[10]
  IC50: 59.9 µM
[11]
  IC50: > 100 µM

## Cc1ccc2[nH]c3nnc(N)c-3cc2c1
[1]
  IC50: > 100 µM
[2]
  IC50: > 100 µM
[3]
  IC50: 61.2 µM
[4]
  IC50: > 100 µM
[5]
  IC50: > 100 µM
[6]
  IC50: 32.9 µM
[7]
  IC50: 89.6 µM
[8]
  IC50: > 100 µM
[9]
  IC50: > 100 µM
[10]
  IC50: 98.3 µM
[11]
  IC50: > 100 µM
